Converted amounts (≈) assume the structure as drawn.

The source of these data is ChEMBL document CHEMBL1141721, “Structure-toxicity relationship of aminoglycosides: correlation of 2'-amine basicity with acute toxicity in pseudo-disaccharide scaffolds” (Bioorg Med Chem, 2008).

Data set [1] deals with Pseudomonas aeruginosa. Nature of the data set: Antimicrobial activity against Pseudomonas aeruginosa 590 isolate by double-microdilution method. In kind it is functional. The essentials: (§1)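 Double-microdilution method following NCCLS, starting at 384 µg/mL of compound with doubling dilutions. Run in triplicate (a table footnote says duplicates), with analogous results in three separate experiments.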
A general note: Dilution methods test growth across graded concentrations, often in twofold steps.

Data set [2] has as its system Pseudomonas aeruginosa. Nature of the data set: Antimicrobial activity against Pseudomonas aeruginosa 584/5 isolate by double-microdilution method. In kind it is functional.
The subject of data set [3] is Pseudomonas aeruginosa. Put plainly: Antimicrobial activity against Pseudomonas aeruginosa ATCC 27853 by double-microdilution method. In kind it is functional.
The subject of data set [4] is Escherichia coli. Put plainly: Antimicrobial activity against Escherichia coli R477-100 by double-microdilution method. In kind it is functional.
Another data set concerns Bacillus subtilis. Put plainly: Antimicrobial activity against Bacillus subtilis by double-microdilution method. It is filed as functional. The gist of the method:
as §1

Data set [5] relates to Escherichia coli. Put plainly: Inhibition of translation in Escherichia coli S30 extract by coupled transcription/translation assay. It is filed as functional. The gist of the method: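 E. coli S30 extract for circular DNA with pBES-Tluc plasmid, coupled transcription/translation. 25 µL reactions with varied aminoglycoside concentrations, 60 min at 37 °C, then 5 min on ice. Diluted into Tris-phosphate 25 mM pH 7.8 buffer with DTT, CDTA, glycerol, Triton X-100 and BSA. Luciferase luminescence read at once; IC50 fitted from concentration-response curves of at least two independent experiments.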

In data set [6] the test system is Escherichia coli. Put plainly: Antimicrobial activity against Escherichia coli ATCC 25922 by double-microdilution method. In kind it is functional.
For data set [7], the system named is Staphylococcus epidermidis. Nature of the data set: Antimicrobial activity against Staphylococcus epidermidis ATCC 12228 by double-microdilution method. It is filed as functional. The gist of the method: as §1
Data set [8] can be described thus: Toxicity in iv dosed ICR mouse assessed as effect on mortality after 4 days. It is filed as organism-based. The settings on record: in vivo.
Data set [9] concerns Escherichia coli. Nature of the data set: Antimicrobial activity against Escherichia coli XL1 expressing APH(3')-1a by double-microdilution method. In kind it is functional.
Data set [10] can be described thus: Inhibition of Pseudomonas aeruginosa APH(3')-2b assessed as rate of NADH absorbance decrease by pyruvate kinase/lactate dehydrogenase coupled assay. The essentials: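 Purified recombinant APH(3')-IIb, affinity-purified on a neomycin B column. ATP consumption followed by pyruvate kinase/lactate dehydrogenase coupling as NADH decrease at 340 nm. Buffer: 50 mM Tris-HCl pH 7.5, 40 mM KCl, 10 mM MgCl2, 1 mM ATP, 2.5 mM PEP. Neamine substrate 1–100 µM, inhibitor 0–1000 µM. 5 min preincubation at 37 °C, started with enzyme. Ki by nonlinear regression.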

Data set [11] concerns Pseudomonas aeruginosa. Put plainly: Activity of Pseudomonas aeruginosa APH(3')-2b assessed as rate of NADH absorbance decrease by pyruvate kinase/lactate dehydrogenase coupled assay. The gist of the method: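 Recombinant APH(3')-IIb purified on a neomycin B affinity column. Substrate neamine 1–100 μM, inhibitor 0–1000 μM. Preincubation 5 min at 37 °C, then started with enzyme. NADH loss read at 340 nm; Ki by nonlinear regression.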

A word on the MIC: it is the least concentration at which growth counts as inhibited. Lower therefore signals a more susceptible organism. As usually defined, the IC50 is the point on the concentration scale where inhibition reaches its midpoint. The low end stands for inhibition by little substance, the high end for a need for much substance. By LD50 is commonly meant the dose at which mortality reaches 50%. For the compound `CN[C@@H]1[C@@H](O)[C@@H](O[C@@H]2[C@@H](O)[C@H](O[C@H]3O[C@H](CN)[C@H]4OCO[C@@H]4[C@H]3N)[C@@H](N)C[C@H]2N)OC[C@]1(C)O`, the MIC came out at 48 µg/mL (≈ 97.3 µM) with Pseudomonas aeruginosa [1]; 24 µg/mL (≈ 48.6 µM) in the data set with Pseudomonas aeruginosa [2]; 24 µg/mL (≈ 48.6 µM) against Pseudomonas aeruginosa [3]; 48 µg/mL (≈ 97.3 µM) against Escherichia coli [4]; 12 µg/mL (≈ 24.3 µM) against Bacillus subtilis; 48 µg/mL (≈ 97.3 µM) in the data set with Escherichia coli [6]. Besides, the MIC stood at 24 µg/mL (≈ 48.6 µM) in [7] and 12 µg/mL (≈ 24.3 µM) in the data set on Escherichia coli [9]. In the data set on Escherichia coli [5], this compound yielded an IC50 of 0.038 µM. Moreover, in data set [8], the LD50 at 96 h came to 226 mg/kg.

With `CNC1C(O)C(OC2C(N)CC(N)C(OC3OC(CN)CCC3N)C2O)OCC1(C)O` (stereo not drawn) [GENTAMICIN C1A], the MIC in the data set on Pseudomonas aeruginosa [1] was 384 µg/mL (≈ 854 µM); in the data set with Bacillus subtilis, 6 µg/mL (≈ 13.3 µM); in data set [7], 6 µg/mL (≈ 13.3 µM).

As usually defined, the Ki is the equilibrium dissociation constant of an inhibitor or competing ligand from its target. For `NC[C@H]1O[C@H](O[C@H]2[C@H](O)[C@@H](O)[C@H](N)C[C@@H]2N)[C@H](N)[C@H]2OCO[C@@H]21`, the minimum inhibitory concentration (MIC) in the data set on Escherichia coli [4] was > 384 µg/mL. Moreover, the Ki in data set [10] came to 642 µM. The 50% lethal dose (LD50) at 96 h in data set [8] turned out to be 303 mg/kg.

One may read the Km as the substrate concentration at which the rate is half of its maximum. For orientation: kcat means the number of substrate molecules converted per active site and unit of time at saturation. As for `NC[C@H]1O[C@H](O[C@H]2[C@H](O)[C@@H](O)[C@H](N)C[C@@H]2N)[C@H](N)[C@@H](O)[C@@H]1O` [NEAMINE], 96 µg/mL (≈ 298 µM) was the least that counted as inhibitory against Escherichia coli [4] (MIC). Also, in the data set on Pseudomonas aeruginosa [11], the Km stood at 10.3 µM and the kcat was found to be 1.7 s⁻¹. For the same compound, in data set [8], the 50% lethal dose (LD50) at 96 h came out at 161 mg/kg.

In turn, `NC[C@@H]1CC[C@@H](N)[C@@H](O[C@H]2[C@H](O)[C@@H](O)[C@H](N)C[C@@H]2N)O1` [GENTAMINE C1A] showed an MIC against Escherichia coli [4] of 192 µg/mL (≈ 661 µM). The Ki in data set [10] was found to be 650 µM. Moreover, the median lethal dose (LD50) at 96 h in data set [8] is 103 mg/kg.
